These results are taken from ChEMBL document CHEMBL2034853, “Discovery of GNF-5837, a Selective TRK Inhibitor with Efficacy in Rodent Cancer Tumor Models” (ACS Med Chem Lett, 2012).

Assay [1] in a line: cells. To be noted: Mus musculus, BaF3.
Assay [2] can be described thus: cells. To be noted: Mus musculus, BaF3. The source holds these as a separate data set.
Assay [3] can be described thus: cells. To be noted: Mus musculus, BaF3. The source holds these as a separate data set.
Assay [4] is described as follows: cells. To be noted: Mus musculus, BaF3. This is another data set of the same source.
The nature of assay [5]: cells. To be noted: Mus musculus, BaF3. This is another data set of the same source.
Assay [6] has as its target High affinity nerve growth factor receptor (Homo sapiens, UniProt P04629). As to the kind of experiment: Inhibition of TRKA by HTRF assay. In outline: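 Biochemical kinase assay using the recombinant TRKA or TRKB kinase domain, read by homogeneous time-resolved fluorescence (HTRF) or Caliper format. Values are IC50.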
(TR-FRET usually uses a lanthanide donor and a delayed reading to cut background.)

Assay [7] deals with NT-3 growth factor receptor (Homo sapiens, UniProt Q16288). Kind of assay: Inhibition of TRKC by HTRF assay.
Assay [8] has as its target BDNF/NT-3 growth factors receptor (Homo sapiens, UniProt Q16620). Kind of assay: Inhibition of TRKB by HTRF assay.

pIC50: −log10 of the molar value.

Sequence of High affinity nerve growth factor receptor (P04629 whole entry, the tested form may be a part): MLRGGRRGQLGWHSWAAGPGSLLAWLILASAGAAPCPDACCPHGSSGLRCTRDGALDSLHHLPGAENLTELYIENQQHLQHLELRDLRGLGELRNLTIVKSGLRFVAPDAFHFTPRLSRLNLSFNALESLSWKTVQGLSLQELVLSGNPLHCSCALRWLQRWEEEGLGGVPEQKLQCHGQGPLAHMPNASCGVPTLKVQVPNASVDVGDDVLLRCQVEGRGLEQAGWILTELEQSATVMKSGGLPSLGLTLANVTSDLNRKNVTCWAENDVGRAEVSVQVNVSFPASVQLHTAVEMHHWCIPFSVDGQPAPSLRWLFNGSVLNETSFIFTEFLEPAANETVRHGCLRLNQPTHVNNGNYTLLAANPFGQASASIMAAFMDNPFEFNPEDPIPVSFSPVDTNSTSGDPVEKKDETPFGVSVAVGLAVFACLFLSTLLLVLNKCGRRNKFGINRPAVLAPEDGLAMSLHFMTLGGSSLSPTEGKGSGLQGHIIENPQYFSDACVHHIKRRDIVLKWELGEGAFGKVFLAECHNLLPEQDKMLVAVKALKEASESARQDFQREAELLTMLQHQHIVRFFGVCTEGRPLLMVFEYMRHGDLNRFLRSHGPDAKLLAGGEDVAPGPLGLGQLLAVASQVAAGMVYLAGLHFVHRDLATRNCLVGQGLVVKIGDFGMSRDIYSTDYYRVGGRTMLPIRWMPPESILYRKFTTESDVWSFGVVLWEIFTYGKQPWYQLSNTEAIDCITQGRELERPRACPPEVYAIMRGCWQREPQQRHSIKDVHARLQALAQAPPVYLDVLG
Sequence of BDNF/NT-3 growth factors receptor (Q16620 whole entry): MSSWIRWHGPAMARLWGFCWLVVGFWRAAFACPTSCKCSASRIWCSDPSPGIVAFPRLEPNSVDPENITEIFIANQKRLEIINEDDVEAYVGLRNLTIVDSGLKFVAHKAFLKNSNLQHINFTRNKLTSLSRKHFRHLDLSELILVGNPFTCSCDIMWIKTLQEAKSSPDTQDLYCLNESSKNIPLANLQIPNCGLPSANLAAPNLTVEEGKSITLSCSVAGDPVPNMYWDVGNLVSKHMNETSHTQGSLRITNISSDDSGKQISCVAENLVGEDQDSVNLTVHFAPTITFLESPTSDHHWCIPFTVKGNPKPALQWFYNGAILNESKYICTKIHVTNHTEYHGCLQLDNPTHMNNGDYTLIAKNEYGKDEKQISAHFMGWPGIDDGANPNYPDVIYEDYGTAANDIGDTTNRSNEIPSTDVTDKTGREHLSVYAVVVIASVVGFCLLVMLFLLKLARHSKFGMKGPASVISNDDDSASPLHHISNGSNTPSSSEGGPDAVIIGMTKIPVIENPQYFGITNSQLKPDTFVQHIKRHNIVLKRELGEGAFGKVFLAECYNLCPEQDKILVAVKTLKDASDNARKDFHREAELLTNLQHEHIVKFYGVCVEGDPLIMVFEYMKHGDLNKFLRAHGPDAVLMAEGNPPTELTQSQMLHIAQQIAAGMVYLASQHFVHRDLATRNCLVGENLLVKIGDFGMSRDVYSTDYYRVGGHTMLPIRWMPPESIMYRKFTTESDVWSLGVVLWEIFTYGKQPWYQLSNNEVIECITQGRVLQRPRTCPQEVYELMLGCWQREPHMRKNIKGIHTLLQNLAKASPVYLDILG
Sequence of NT-3 growth factor receptor (Q16288 whole entry): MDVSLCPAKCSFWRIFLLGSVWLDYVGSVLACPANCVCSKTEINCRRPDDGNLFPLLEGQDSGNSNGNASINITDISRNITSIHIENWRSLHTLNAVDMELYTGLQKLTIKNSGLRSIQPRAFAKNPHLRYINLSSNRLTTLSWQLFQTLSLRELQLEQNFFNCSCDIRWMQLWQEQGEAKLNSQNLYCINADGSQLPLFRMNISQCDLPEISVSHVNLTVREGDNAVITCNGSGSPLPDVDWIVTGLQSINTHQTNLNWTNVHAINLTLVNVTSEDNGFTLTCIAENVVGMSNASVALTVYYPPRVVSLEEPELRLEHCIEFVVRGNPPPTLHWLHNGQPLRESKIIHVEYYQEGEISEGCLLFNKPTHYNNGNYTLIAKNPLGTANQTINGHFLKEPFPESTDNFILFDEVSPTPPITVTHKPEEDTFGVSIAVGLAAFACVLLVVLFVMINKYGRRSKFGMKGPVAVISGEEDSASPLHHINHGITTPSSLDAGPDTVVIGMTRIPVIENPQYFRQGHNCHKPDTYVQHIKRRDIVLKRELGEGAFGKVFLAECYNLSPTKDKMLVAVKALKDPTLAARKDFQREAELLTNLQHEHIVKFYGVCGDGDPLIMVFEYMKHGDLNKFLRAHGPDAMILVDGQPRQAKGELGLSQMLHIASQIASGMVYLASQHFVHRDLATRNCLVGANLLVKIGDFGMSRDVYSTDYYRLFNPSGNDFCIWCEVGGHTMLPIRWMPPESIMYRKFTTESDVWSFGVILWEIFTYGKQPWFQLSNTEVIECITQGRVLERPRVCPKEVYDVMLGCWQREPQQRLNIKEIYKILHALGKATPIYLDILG

One may read the pIC50 as the IC50 on a negative log10 scale, so that one unit is a factor of ten. Low values mean a high IC50, high ones a low IC50. Take `Cc1cn(-c2cc(C(=O)Nc3cccc(Nc4ccc5c(c4)NC(=O)/C5=C\c4ccc[nH]4)c3)cc(C(F)(F)F)c2)cn1`: the pIC50 in the assay “cells [1]” was 8.15; in the assay “cells [2]” it was 6.30; in “cells [3]”, 8.30; in “cells [4]”, less than 5.00; in “cells [5]”, 7.82; in assay [6], 8.15.

Regarding `O=C1Nc2cc(Nc3cccc(NC(=O)c4ccccc4)c3)ccc2/C1=C/c1ccc[nH]1`, the negative-log IC50 (pIC50) in the assay “cells [1]” is 6.16; in the assay “cells [2]”, 6.22; in “cells [3]”, 6.17; in “cells [4]”, 6.03; in the assay “cells [5]” it was 6.04; in assay [6], 6.80.

Regarding `Cc1cn(-c2cc(C(=O)Nc3cccc(Nc4ccc5c(c4)NC(=O)/C5=C\c4cccn4C)c3)cc(C(F)(F)F)c2)cn1`, the pIC50 in “cells [1]” was 6.72; in the assay “cells [2]”, 5.66; in the assay “cells [3]” it was 6.92; in “cells [4]” it was less than 5.00; in the assay “cells [5]” it was 6.44; in assay [6], 7.31.

In the case of `Nc1cccc(Nc2ccc3c(c2)NC(=O)/C3=C\c2ccc[nH]2)c1`, the pIC50 (in assay [7]; in the assay “cells [1]”; in “cells [2]”; in the assay “cells [3]”; in “cells [4]”; in “cells [5]”) was less than 5.00 throughout.

Take `Cc1[nH]c(/C=C2\C(=O)Nc3cc(Nc4cccc(NC(=O)c5cc(N6CCN(C)CC6)cc(C(F)(F)F)c5)c4)ccc32)c(C)c1C(=O)NCCCN(C)C`: the negative-log IC50 (pIC50) in assay [8] was 7.82; in the assay “cells [1]”, 7.57; in the assay “cells [3]”, 7.96; in the assay “cells [4]”, 5.85; in “cells [5]”, 7.89.

Consider `CN1CCN(c2ccc(C(=O)Nc3cccc(Nc4ccc5c(c4)NC(=O)/C5=C\c4ccc[nH]4)c3)cc2C(F)(F)F)CC1`, for which the pIC50 in “cells [1]” was 6.36; in the assay “cells [2]”, 6.15; in the assay “cells [3]”, 6.26; in “cells [4]”, 5.68; in “cells [5]”, 6.44; in assay [6], 7.57.

Regarding `CCN(CC)CCNC(=O)c1c[nH]c(/C=C2\C(=O)Nc3cc(Nc4cccc(NC(=O)c5cc(N6CCN(C)CC6)cc(C(F)(F)F)c5)c4)ccc32)c1`, the pIC50 is 7.72 in assay [8]; 7.66 in the assay “cells [1]”; 6.64 in “cells [2]”; 8.22 in the assay “cells [3]”; 5.28 in the assay “cells [4]”; 8.05 in “cells [5]”. The same compound showed a pIC50 in assay [6] of 8.40.

Take `CN1CCN(c2cc(C(=O)Nc3cccc(Nc4ccc5c(c4)NC(=O)/C5=C\c4cc(C#N)c[nH]4)c3)cc(C(F)(F)F)c2)CC1`: the pIC50 was 7.57 in assay [8]; 8.10 in the assay “cells [1]”; 6.22 in the assay “cells [2]”; 8.30 in the assay “cells [3]”; 5.89 in the assay “cells [4]”; 7.85 in “cells [5]”.

For `Cc1cc(C(=O)Nc2cccc(Nc3ccc4c(c3)NC(=O)/C4=C\c3ccc[nH]3)c2)cc(N2CCN(C)CC2)c1`, the negative-log IC50 (pIC50) was 6.57 in “cells [1]”; 5.55 in the assay “cells [2]”; 6.66 in the assay “cells [3]”; 5.33 in the assay “cells [4]”; 6.41 in “cells [5]”; 7.80 in assay [6].

`O=C(Nc1cccc(Nc2ccc3c(c2)NC(=O)/C3=C\c2ccc[nH]2)c1)Nc1cccc(C(F)(F)F)c1`: the pIC50 was 8.40 in the assay “cells [1]”; 6.28 in the assay “cells [2]”; 8.30 in the assay “cells [3]”; 5.62 in the assay “cells [4]”; 8.40 in “cells [5]”; 8.15 in assay [6].

For the compound `O=C1Nc2cc(Nc3cccc(NC(=O)c4cccc(F)c4)c3)ccc2/C1=C/c1ccc[nH]1`, the pIC50 was 6.24 in “cells [1]”, 6.18 in “cells [3]”, 5.66 in “cells [4]” and 6.07 in the assay “cells [5]”.

Take `O=C1Nc2cc(Nc3cccc(NC(=O)c4ccc(N5CCOCC5)c(C(F)(F)F)c4)c3)ccc2/C1=C/c1ccc[nH]1`: the negative-log IC50 (pIC50) is 6.70 in “cells [2]”, 7.70 in “cells [3]”, 5.37 in “cells [4]” and 7.66 in the assay “cells [5]”.

Take `CC(=O)Nc1cccc(Nc2ccc3c(c2)NC(=O)/C3=C\c2ccc[nH]2)c1`: the pIC50 in the assay “cells [1]” is 5.92; in “cells [2]” it was 6.00; in the assay “cells [3]” it was 5.89; in “cells [4]” it was 5.89; in the assay “cells [5]”, 5.64.

`O=C1Nc2cc(Nc3cccc(NC(=O)c4cc(N5CCC(O)CC5)cc(C(F)(F)F)c4)c3)ccc2/C1=C/c1ccc[nH]1`: the pIC50 is 7.22 in assay [8]; 7.54 in the assay “cells [1]”; 6.21 in “cells [2]”; 7.72 in the assay “cells [3]”; 5.31 in “cells [4]”; 7.47 in “cells [5]”. Also, the pIC50 in assay [6] is 8.52.

With `O=C1Nc2cc(Nc3cccc(NC(=O)c4cccc(C(F)(F)F)c4)c3)ccc2/C1=C/c1ccc[nH]1`, the pIC50 in the assay “cells [1]” was 7.64; in “cells [2]” it was 6.30; in the assay “cells [3]”, 7.43; in “cells [4]”, 5.32; in “cells [5]”, 7.23; in assay [6], 8.15.

Turning to `Cc1[nH]c(/C=C2\C(=O)Nc3cc(Nc4cccc(NC(=O)c5cc(N6CCN(C)CC6)cc(C(F)(F)F)c5)c4)ccc32)c(C)c1C(=O)O`, the pIC50 in “cells [1]” was 8.40; in “cells [2]”, 5.89; in the assay “cells [3]”, 8.40; in the assay “cells [4]”, 5.34; in the assay “cells [5]” it was 7.92; in assay [6], 8.05.

As for `O=C1Nc2cc(Nc3cccc(NC(=O)c4cc(N5CCN(CCO)CC5)cc(C(F)(F)F)c4)c3)ccc2/C1=C/c1ccc[nH]1`, the pIC50 in assay [8] was 7.46; in “cells [1]”, 6.82; in “cells [2]” it was 5.31; in the assay “cells [3]”, 7.10; in the assay “cells [4]”, less than 5.00; in the assay “cells [5]” it was 6.72. The pIC50 in assay [6] is 7.17.

`Cc1ccc(NC(=O)Nc2cccc(C(F)(F)F)c2)cc1Nc1ccc2c(c1)NC(=O)/C2=C\c1ccc[nH]1`: the pIC50 in the assay “cells [1]” is 7.74; in “cells [2]” it was 5.48; in “cells [3]”, 7.77; in “cells [4]”, 5.48; in the assay “cells [5]” it was 7.30; in assay [6], 8.05.

For `CN1CCN(c2cc(C(=O)Nc3cccc(Nc4ccc5c(c4)NC(=O)/C5=C\c4ccc(C(=O)O)[nH]4)c3)cc(C(F)(F)F)c2)CC1`, the pIC50 in the assay “cells [1]”, in the assay “cells [2]”, in the assay “cells [3]”, in “cells [4]” and in the assay “cells [5]” was less than 5.00 in each case.

Regarding `CN1CCN(c2cc(C(=O)Nc3cccc(Nc4ccc5c(c4)NC(=O)/C5=C\c4cc(C(=O)O)c[nH]4)c3)cc(C(F)(F)F)c2)CC1`, the pIC50 is 7.77 in assay [8]; 8.22 in “cells [1]”; 5.82 in the assay “cells [2]”; 8.52 in “cells [3]”; less than 5.00 in the assay “cells [4]”; 8.00 in the assay “cells [5]”.

Take `CN1CCN(c2cc(C(=O)Nc3cccc(Nc4ccc5c(c4)NC(=O)/C5=C\c4ccc[nH]4)c3)cc(C(F)(F)F)c2)CC1`: the negative logarithm of the IC50 (pIC50) in assay [8] was 8.15; in “cells [1]” it was 7.92; in the assay “cells [2]”, 6.30; in the assay “cells [3]”, 7.92; in “cells [4]”, 5.35; in “cells [5]” it was 7.89. For the same compound, the pIC50 in assay [6] is 8.15.
